Screens as filed in PubChem BioAssay.
PKD1 inh – PKD1 (human) kinase inhibition | AID 797 | inhibition, % (concentration not given with the values) | 200,000 tested, 0.056% active | PKD1 kinase fluorescence polarization assay; in the data active means inhibition above about 50%
Target sequence (Q15139 whole entry, looked up): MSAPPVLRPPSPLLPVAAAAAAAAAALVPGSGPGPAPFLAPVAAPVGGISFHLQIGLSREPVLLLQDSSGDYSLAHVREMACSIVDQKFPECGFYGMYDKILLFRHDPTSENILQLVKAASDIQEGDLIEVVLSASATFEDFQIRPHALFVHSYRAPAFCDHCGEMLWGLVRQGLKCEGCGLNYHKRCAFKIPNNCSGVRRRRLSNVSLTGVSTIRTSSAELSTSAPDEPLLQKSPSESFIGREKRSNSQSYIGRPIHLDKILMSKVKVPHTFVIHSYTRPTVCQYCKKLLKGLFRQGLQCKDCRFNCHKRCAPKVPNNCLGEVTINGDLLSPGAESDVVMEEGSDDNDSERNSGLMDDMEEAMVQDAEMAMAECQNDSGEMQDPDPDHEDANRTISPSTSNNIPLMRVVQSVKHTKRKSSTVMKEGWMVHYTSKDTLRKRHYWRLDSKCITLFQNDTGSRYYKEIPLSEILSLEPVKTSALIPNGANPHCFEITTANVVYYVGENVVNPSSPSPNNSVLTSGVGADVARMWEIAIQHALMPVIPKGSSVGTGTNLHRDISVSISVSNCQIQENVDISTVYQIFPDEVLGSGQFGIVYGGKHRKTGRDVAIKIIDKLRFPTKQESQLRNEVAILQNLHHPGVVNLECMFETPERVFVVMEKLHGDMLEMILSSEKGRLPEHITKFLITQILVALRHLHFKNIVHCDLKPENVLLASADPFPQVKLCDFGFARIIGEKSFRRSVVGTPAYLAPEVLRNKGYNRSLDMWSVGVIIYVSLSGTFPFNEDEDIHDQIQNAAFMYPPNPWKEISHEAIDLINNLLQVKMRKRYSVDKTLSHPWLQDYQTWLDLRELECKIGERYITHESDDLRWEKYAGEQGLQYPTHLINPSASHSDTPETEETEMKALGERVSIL
Wee1 stabilizer – inhibitors of human Wee1 degradation; HeLa Luc-Wee1K328M stability, luciferase luminescence; 100% = proteasome inhibitor MG132 effect; AID 1321; reporter increase, % at 5 µM; 220,000 tested, 1.2% active; P30291;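 active means activation above the mean of all tested compounds plus 3 SD, set per screening run, cut at about 8.8% in these data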;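 further: cells exposed to compound for 20 h before luminescence read; 0% = DMSO alone and 100% = MG132 at 30 µM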
FLuc inhib CS – Photinus pyralis luciferase inhibition counter-screen. ATPLite firefly luciferase biochemical luminescence, 10 min. inhibition, % at 10 µM. 200,000 tested, 1.5% active. AID 1006;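 active means inhibition above about 50% when tested at 10 µM, limit read from the data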
PPC-1+TRAIL kill – compounds killing PPC-1 cancer cells with TRAIL present (potentiator screen, no TRAIL-free arm). PPC-1 cells + TRAIL, ATPLite viability luminescence. cell killing (% activity), % at 4 µM or 5 µM. 220,000 tested, 0.41% active. AID 1443;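 active means cell killing above 50% in the first pass at 4 µM, then a duplicate retest at 5 µM averaging 50% or more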;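 further: plate controls were cells with TRAIL plus DMSO for no effect and medium-only wells lacking cells for full effect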
FLuc act counter – affects firefly luciferase, flagging false hits in luciferase stimulation screens; ATPlite luciferase biochemical, luminescence, 10 min; 0 = ATP-free wells, 1 = DMSO control; activation factor at 10 µM; 200,000 tested, under 10 active; AID 1027;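 active means luciferase activation factor, scaled between plate controls, of at least 2 with compound at 10 µM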
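Material: luciferase plus luciferin reagent, cell-free. Medium: PBS buffer for ATP. Also added: ATP substrate, dispensed from a 10.24 µM working solution in PBS. Doses: test compounds dosed from 2 mM stocks in 100% DMSO. Incubation: 10 min post-reagent at room temperature. Technique: light output (luminescence). Read-out basis: luminescence gain marking luciferase activators.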
TRAIL sens C8 – caspase-8 TRAIL sensitization. NB7+C8 cells + TRAIL, ATPlite viability luminescence. inhibition (viability loss, TRAIL sensitization), % at 10 µM. 360,000 tested, 1% active;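 active means compounds causing at least 50% loss of cell viability in the single-dose screen, relative to plate controls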
* = called active by the depositor; ! = not active in a repeat. In the library only some 2.2% were active in any assay of this set; here they are far more common.

`Nc1ccc2nn(-c3ccccc3)nc2c1` gave PKD1 inh -9, Wee1 stabilizer 4, FLuc inhib CS 60*, PPC-1+TRAIL kill 21, FLuc act counter 0.4 and TRAIL sens C8 22.
COCCNc1oc(-c2ccc(F)cc2)nc1C#N was read as PKD1 inh -9, Wee1 stabilizer -3, FLuc inhib CS 1, PPC-1+TRAIL kill 25, FLuc act counter 1 and TRAIL sens C8 11.
For CC(C)Cn1c(N)c(C(=O)COC(=O)c2ccc(O)cc2)c(=O)n(C)c1=O the results were PKD1 inh -5, Wee1 stabilizer -4, FLuc inhib CS -3, PPC-1+TRAIL kill 11, FLuc act counter 1 and TRAIL sens C8 3.
COc1ccc(-n2ncc3c(N4CCCCC4)ncnc32)cc1 was read as PKD1 inh -7, Wee1 stabilizer -3, FLuc inhib CS 94*, FLuc act counter 0.1 and TRAIL sens C8 89*.
`C=CCNCCCCOc1ccc(Br)cc1C` gave PKD1 inh -4, Wee1 stabilizer -1, FLuc inhib CS -6, PPC-1+TRAIL kill 18, FLuc act counter 1.1 and TRAIL sens C8 6.
Screening CC(=Nc1ccc(C)cc1)c1sc2ccccc2c1O returned PKD1 inh -6, Wee1 stabilizer 8, FLuc inhib CS 85*, PPC-1+TRAIL kill 43, FLuc act counter 0.1 and TRAIL sens C8 62*.
Cc1cccc(N(Cc2ccccc2)C(=O)CCl)c1 was read as PKD1 inh -1, Wee1 stabilizer -2, FLuc inhib CS -12, PPC-1+TRAIL kill 7, FLuc act counter 1.1 and TRAIL sens C8 96*.
`CCCC(C(=O)Nc1nccs1)c1ccccc1` (configuration not stated) gave PKD1 inh -3, Wee1 stabilizer 0, FLuc inhib CS -7, PPC-1+TRAIL kill 22, FLuc act counter 1.1 and TRAIL sens C8 -17.
`COc1cc(SC)ccc1C(=O)Nc1nc2ccccc2[nH]1` gave TRAIL sens C8 96*.
For O=C(Oc1cccc(/C=N/NC(=O)c2ccccn2)c1)c1ccc([N+](=O)[O-])cc1 the results were TRAIL sens C8 68*.
For O=C(CSCc1ccccc1)N1CCN(c2ccccc2)CC1 the results were PKD1 inh -7, Wee1 stabilizer 9.0*, FLuc inhib CS 3, PPC-1+TRAIL kill 28, FLuc act counter 1 and TRAIL sens C8 -7.
For CCOc1ccc(C(=O)NCC(=O)Nc2ccc(N3CCOCC3)cc2)cc1OCC the results were PKD1 inh -1, Wee1 stabilizer 4, FLuc inhib CS 20, PPC-1+TRAIL kill 9, FLuc act counter 0.8 and TRAIL sens C8 1.
`COC(=O)c1cc(OCC(=O)Nc2ccc3c(c2)CCC3)cc(C(=O)OC)c1` gave TRAIL sens C8 94*.
Screening COc1ccc(C(C)NC(=O)CC23CC4CC(CC(C4)C2)C3)cc1 (configuration not stated) returned TRAIL sens C8 5.
For Cn1c(SCC(=O)O)nnc1-c1cccc(NC(=O)c2cccc3ccccc23)c1 the results were Wee1 stabilizer -2, PPC-1+TRAIL kill 17 and TRAIL sens C8 -10.
`N#C/C(=N\Nc1ccc(F)cc1)C(=N)N1CCCCC1` gave PKD1 inh 9, Wee1 stabilizer 6, FLuc inhib CS 55*, PPC-1+TRAIL kill 26, FLuc act counter 0.5 and TRAIL sens C8 17.
Screening O=C1NCCN1c1ccccc1 returned TRAIL sens C8 -5.
For O=C(CSc1ccc2c(c1)OCCO2)Nc1ccc(Cl)cn1 the results were PKD1 inh -14, Wee1 stabilizer 11*, FLuc inhib CS -2, PPC-1+TRAIL kill 8, FLuc act counter 1 and TRAIL sens C8 -15.
Screening CCOCCc1nnc(NC(=O)C2CCN(C(=O)c3ccco3)CC2)s1 returned TRAIL sens C8 4.
For Cc1nc2ccc(NC(=O)Cc3ccccc3F)cc2s1 the results were PKD1 inh -6, Wee1 stabilizer 3, FLuc inhib CS 54*, PPC-1+TRAIL kill 34, FLuc act counter 0.5 and TRAIL sens C8 26.
O=C(NC(=S)Nc1cccnc1Cl)c1ccc(Cl)cc1 was read as TRAIL sens C8 5.
For N#CC1(NC(=O)COC(=O)c2ccccc2[N+](=O)[O-])CCCCC1 the results were TRAIL sens C8 -7.
`CN(C)C(=O)CCc1nc(-c2ccc(C(C)(C)C)cc2)no1` gave PKD1 inh 1, Wee1 stabilizer 4, FLuc inhib CS 52*, PPC-1+TRAIL kill 20, FLuc act counter 0.5 and TRAIL sens C8 32.
For O=C1C=C(N2CCN(c3ccccn3)CC2)C(=O)c2c(O)ccc(O)c21 the results were TRAIL sens C8 50*.
Screening CCOc1cc(C(=O)NC(=S)Nn2cnnc2)cc(OCC)c1OCC returned PKD1 inh -1, Wee1 stabilizer 0, FLuc inhib CS -3, PPC-1+TRAIL kill -17, FLuc act counter 1 and TRAIL sens C8 -2.
Screening COc1cccc(F)c1C(C[N+](=O)[O-])c1c(N)n(C)c(=O)n(C)c1=O (configuration not stated) returned Wee1 stabilizer 0, PPC-1+TRAIL kill 26 and TRAIL sens C8 28.
COC(=O)c1ccc(/C=C/c2nc3ccccc3c(=O)[nH]2)cc1 was read as TRAIL sens C8 53*.
For C/C(=N/NC(=O)c1ccccn1)c1ccc(O)cc1 the results were Wee1 stabilizer -1, PPC-1+TRAIL kill 7 and TRAIL sens C8 16.
COc1cccc2cc(-c3nc4ccccc4o3)c(=O)oc12 was read as PKD1 inh 8, Wee1 stabilizer 1, FLuc inhib CS 60*, PPC-1+TRAIL kill 3, FLuc act counter 0.4 and TRAIL sens C8 4.
Cc1ccc(C(=O)Nc2ccc(C(=O)N3CCCCC3)cc2)o1 was read as TRAIL sens C8 -4.
Cc1ccccc1-c1nc2ccccc2c(=O)o1 was read as TRAIL sens C8 -9.
COc1ccc(C(=O)c2c[nH]c3ccccc23)cc1 was read as PKD1 inh 4, Wee1 stabilizer 5, FLuc inhib CS 64*, PPC-1+TRAIL kill 37, FLuc act counter 0.4 and TRAIL sens C8 48*.
Screening CC(OC(=O)c1ccc(Br)o1)C(=O)Nc1ccc2c(c1)OCCO2 (configuration not stated) returned TRAIL sens C8 -11.
